Results reported in ChEMBL document CHEMBL4330069, “Boosting the efficacy of anti-MRSA β-lactam antibiotics via an easily accessible, non-cytotoxic and orally bioavailable FtsZ inhibitor” (Eur J Med Chem, 2019).
Values after ≈ are worked out from the molar mass of the structure shown.

How the values were obtained:
Staphylococcus aureus [1] = experiment: Antibacterial activity against multidrug-resistant Staphylococcus aureus isolate 2516 by broth microdilution assay; assay type: functional
In short: (§1)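 Broth microdilution MIC per CLSI guidelines against clinical MRSA isolates, for β-lactams and test compound alone and in combination. Compounds were dissolved in DMSO. Growth was read by eye, in duplicate. FIC index = FIC(compound) + FIC(drug); synergy defined as FIC index ≤0.5.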

Staphylococcus aureus [2] = experiment: Antibacterial activity against multidrug-resistant Staphylococcus aureus isolate 1136 by broth microdilution assay; assay type: functional; in short: as §1
Staphylococcus aureus [3] = experiment: Antibacterial activity against multidrug-resistant Staphylococcus aureus isolate 3411 by broth microdilution assay; assay type: functional; in short: as §1
Staphylococcus aureus [4] = experiment: Antibacterial activity against multidrug-resistant Staphylococcus aureus isolate 1344 by broth microdilution assay; assay type: functional; in short: as §1
Staphylococcus aureus [5] = experiment: Antibacterial activity against multidrug-resistant Staphylococcus aureus isolate 417 by broth microdilution assay; assay type: functional; in short: as §1
Staphylococcus aureus [6] = experiment: Antibacterial activity against multidrug-resistant Staphylococcus aureus isolate 2973 by broth microdilution assay; assay type: functional; in short: as §1
Staphylococcus aureus [7] = experiment: Antibacterial activity against multidrug-resistant Staphylococcus aureus isolate 2490 by broth microdilution assay; assay type: functional; in short: as §1
Staphylococcus aureus [8] = experiment: Antibacterial activity against multidrug-resistant Staphylococcus aureus isolate 2901 by broth microdilution assay; assay type: functional; in short: as §1
Staphylococcus aureus [9] = experiment: Antibacterial activity against multidrug-resistant Staphylococcus aureus isolate 774 by broth microdilution assay; assay type: functional; in short: as §1
Staphylococcus aureus [10] = experiment: Antibacterial activity against multidrug-resistant Staphylococcus aureus isolate 2728 by broth microdilution assay; assay type: functional; in short: as §1
Staphylococcus aureus [11] = experiment: Antibacterial activity against multidrug-resistant Staphylococcus aureus isolate 3589 by broth microdilution assay; assay type: functional; in short: as §1
Staphylococcus aureus [12] = experiment: Antibacterial activity against multidrug-resistant Staphylococcus aureus isolate 358 by broth microdilution assay; assay type: functional; in short: as §1
Staphylococcus aureus [13] = experiment: Antibacterial activity against multidrug-resistant Staphylococcus aureus isolate 3580 by broth microdilution assay; assay type: functional; in short: as §1
Staphylococcus aureus [14] = experiment: Antibacterial activity against multidrug-resistant Staphylococcus aureus isolate 3267 by broth microdilution assay; assay type: functional; in short: as §1
Staphylococcus aureus [15] = experiment: Antibacterial activity against multidrug-resistant Staphylococcus aureus isolate 85 by broth microdilution assay; assay type: functional; in short: as §1
Staphylococcus aureus [16] = experiment: Antibacterial activity against multidrug-resistant Staphylococcus aureus isolate 2224 by broth microdilution assay; assay type: functional; in short: as §1
Staphylococcus aureus [17] = experiment: Antibacterial activity against multidrug-resistant Staphylococcus aureus isolate 200 by broth microdilution assay; assay type: functional; in short: as §1
Staphylococcus aureus [18] = experiment: Antibacterial activity against multidrug-resistant Staphylococcus aureus isolate 256 by broth microdilution assay; assay type: functional; in short: as §1
Staphylococcus aureus [19] = experiment: Antibacterial activity against multidrug-resistant Staphylococcus aureus isolate 1449 by broth microdilution assay; assay type: functional; in short: as §1
Staphylococcus aureus [20] = experiment: Antibacterial activity against multidrug-resistant Staphylococcus aureus isolate 2919 by broth microdilution assay; assay type: functional; in short: as §1
Staphylococcus aureus [21] = experiment: Antibacterial activity against multidrug-resistant Staphylococcus aureus isolate 1402 by broth microdilution assay; assay type: functional; in short: as §1
Staphylococcus aureus [22] = experiment: Antibacterial activity against multidrug-resistant Staphylococcus aureus isolate 231 by broth microdilution assay; assay type: functional; in short: as §1
Staphylococcus aureus [23] = experiment: Antibacterial activity against multidrug-resistant Staphylococcus aureus isolate 2895 by broth microdilution assay; assay type: functional; in short: as §1
Staphylococcus aureus [24] = experiment: Antibacterial activity against multidrug-resistant Staphylococcus aureus isolate 1749 by broth microdilution assay; assay type: functional; in short: as §1
Staphylococcus aureus [25] = experiment: Antibacterial activity against multidrug-resistant Staphylococcus aureus isolate 3332 by broth microdilution assay; assay type: functional; in short: as §1
Staphylococcus aureus [26] = experiment: Antibacterial activity against multidrug-resistant Staphylococcus aureus isolate 254 by broth microdilution assay; assay type: functional; in short: as §1
Staphylococcus aureus [27] = experiment: Antibacterial activity against multidrug-resistant Staphylococcus aureus isolate 757 by broth microdilution assay; assay type: functional; in short: as §1
Staphylococcus aureus [28] = experiment: Antibacterial activity against multidrug-resistant Staphylococcus aureus isolate 1717 by broth microdilution assay; assay type: functional; in short: as §1
L929 = experiment: Cytotoxicity against mouse L929 cells by MTS assay; assay type: cell-based
In short: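 MTS assay on L929 mouse fibroblasts; IC50 reported as the average of three independent measurements.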

Staphylococcus aureus [29] = experiment: Antibacterial activity against Staphylococcus aureus ATCC 29213 by broth microdilution assay; assay type: functional
In short: (§2)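 Broth microdilution per CLSI guidelines; compounds dissolved in DMSO; single agents tested; growth inhibition read by eye; run in duplicate (table footnote states at least triplicates).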

[30] = Selective index, ratio of IC50 for mouse L929 cells to MIC for Staphylococcus aureus ATCC 29213
In short: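 Selectivity index calculated as L929 IC50 (μM) divided by S. aureus MIC (μM).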

Escherichia coli = experiment: Antibacterial activity against Escherichia coli ATCC 25922 by broth microdilution assay; assay type: functional; in short: as §2

C[C@@H](O)[C@H]1C(=O)N2C(C(=O)O)=C(S[C@@H]3CN[C@H](C(=O)N(C)C)C3)[C@H](C)[C@H]12 [MEROPENEM]
MIC (Staphylococcus aureus [1]): 16 µg/mL (≈ 41.7 µM) | MIC (Staphylococcus aureus [2]): 2 µg/mL (≈ 5.22 µM) | MIC (Staphylococcus aureus [3]): 4 µg/mL (≈ 10.4 µM) | MIC (Staphylococcus aureus [4]): 16 µg/mL (≈ 41.7 µM) | MIC (Staphylococcus aureus [5]): 64 µg/mL (≈ 167 µM) | MIC (Staphylococcus aureus [6]): 1 µg/mL (≈ 2.61 µM) | MIC (Staphylococcus aureus [7]): 2 µg/mL (≈ 5.22 µM) | MIC (Staphylococcus aureus [8]): 1 µg/mL (≈ 2.61 µM) | MIC (Staphylococcus aureus [9]): 32 µg/mL (≈ 83.4 µM) | MIC (Staphylococcus aureus [10]): 2 µg/mL (≈ 5.22 µM) | MIC (Staphylococcus aureus [11]): 4 µg/mL (≈ 10.4 µM) | MIC (Staphylococcus aureus [12]): 0.13 µg/mL (≈ 0.339 µM) | MIC (Staphylococcus aureus [13]): 8 µg/mL (≈ 20.9 µM) | MIC (Staphylococcus aureus [14]): 2 µg/mL (≈ 5.22 µM) | MIC (Staphylococcus aureus [15]): 2 µg/mL (≈ 5.22 µM) | MIC (Staphylococcus aureus [16]): 2 µg/mL (≈ 5.22 µM) | MIC (Staphylococcus aureus [17]): 1 µg/mL (≈ 2.61 µM) | MIC (Staphylococcus aureus [18]): 2 µg/mL (≈ 5.22 µM) | MIC (Staphylococcus aureus [19]): 0.13 µg/mL (≈ 0.339 µM) | MIC (Staphylococcus aureus [20]): 1 µg/mL (≈ 2.61 µM) | MIC (Staphylococcus aureus [21]): 1 µg/mL (≈ 2.61 µM) | MIC (Staphylococcus aureus [22]): 32 µg/mL (≈ 83.4 µM) | MIC (Staphylococcus aureus [23]): 1 µg/mL (≈ 2.61 µM) | MIC (Staphylococcus aureus [24]): 0.5 µg/mL (≈ 1.3 µM) | MIC (Staphylococcus aureus [25]): 2 µg/mL (≈ 5.22 µM) | MIC (Staphylococcus aureus [26]): 8 µg/mL (≈ 20.9 µM) | MIC (Staphylococcus aureus [27]): 4 µg/mL (≈ 10.4 µM) | MIC (Staphylococcus aureus [28]): 1 µg/mL (≈ 2.61 µM)

NC(=O)c1c(F)ccc(N(Cc2ccc(F)cc2)Cc2ccc(F)cc2)c1F
IC50 (L929): > 100 µM | MIC (Staphylococcus aureus [29]): 50 µM (≈ 19.4 µg/mL) | Selectivity Index [30]: >2 | MIC (Escherichia coli): > 64 µg/mL

CCCCCCCCCOc1ccc(F)c(C(N)=O)c1F
IC50 (L929): 90 µM | MIC (Staphylococcus aureus [29]): 3.1 µM (≈ 0.928 µg/mL) | Selectivity Index [30]: 29 | MIC (Escherichia coli): > 64 µg/mL

CCCCCCCCCNc1ccc(F)c(/C(N)=N/O)c1F
IC50 (L929): > 100 µM | MIC (Staphylococcus aureus [29]): 50 µM (≈ 15.7 µg/mL) | Selectivity Index [30]: >2 | MIC (Escherichia coli): > 64 µg/mL
